Reference: ChEMBL document CHEMBL1275586, “Phenotypic susceptibility to bevirimat in isolates from HIV-1-infected patients without prior exposure to bevirimat” (Antimicrob Agents Chemother, 2010)

Legend:
[1] = system: Human immunodeficiency virus 1; assay: Antiviral activity against Human immunodeficiency virus 1 isolate 32 harboring Gag-SP1 V370I and N372G mutant gene infected in human MT-2 cells by XTT assay relative to wild-type; type: functional, MT2
How it was run: (§1)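 Patient Gag-protease (SfoI-XmaI) fragments were ligated into the pXXLAI backbone, with colonies pooled to keep quasispecies. Virus came from 293T transfection, harvested at 2 days. MT-2 infection at 37°C used an input giving XTT signal-to-noise of 2.5–4.0 (≈MOI 0.001). Cells at ≈17,000/well with drug dilutions, 5 days, 37°C; XTT 1 h, A450–650. EC50 from % cell death; fold change vs wild-type LAI.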

[2] = system: Human immunodeficiency virus 1; assay: Antiviral activity against antiretroviral-pretreated Human immunodeficiency virus 1 isolate 8 infected in human MT-2 cells by XTT assay relative to wild-type; type: functional, MT2
How it was run: (§2)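 Patient-derived Gag fragments were pooled as bacterial colonies to keep quasispecies diversity and ligated into the pXXLAI (HIV-1 LAI) backbone. Virus was made by transfecting 293T cells and harvesting supernatant 2 days later. MT-2 cells were infected at 37°C with an inoculum titrated to give an XTT signal-to-noise of 2.5–4.0. Cells were plated into drug dilutions, incubated 5 days at 37°C, and read by XTT absorbance (450−650 nm). EC50 was taken from percent cell death and expressed as fold change versus wild-type LAI.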

[3] = system: Human immunodeficiency virus 1; assay: Antiviral activity against antiretroviral-pretreated PI-resistant Human immunodeficiency virus 1 isolate 28 infected in human MT-2 cells by XTT assay relative to wild-type; type: functional, MT2; how it was run: as §2
[4] = system: Human immunodeficiency virus 1; assay: Antiviral activity against Human immunodeficiency virus 1 isolate 30 infected in human MT-2 cells by XTT assay relative to wild-type; type: functional, MT2
[5] = system: Human immunodeficiency virus 1; assay: Antiviral activity against antiretroviral-pretreated PI-resistant Human immunodeficiency virus 1 isolate 25 harboring Gag-capsid G357S mutant gene and Gag-SP-1 […] mutant gene infected in human MT-2 cells by XTT assay relative to wild-type; type: functional, MT2; how it was run: as §2
[6] = system: Human immunodeficiency virus 1; assay: Antiviral activity against antiretroviral-pretreated PI-resistant Human immunodeficiency virus 1 isolate 3 harboring Gag-capsid G357S mutant gene, Gag-Sp-1 V370A and N372H mutant gene and deletion at T371 in Gag-SP-1 infected in human MT-2 cells by XTT assay relative to wild-type; type: functional, MT2; how it was run: as §2
[7] = system: Human immunodeficiency virus 1; assay: Antiviral activity against Human immunodeficiency virus 1 isolate 34 harboring Gag-capsid G357S mutant gene and Gag-SP1 V370A, N372T, S373P and T375A mutant gene infected in human MT-2 cells by XTT assay relative to wild-type; type: functional, MT2; how it was run: as §1
[8] = system: Human immunodeficiency virus 1; assay: Antiviral activity against Human immunodeficiency virus 1 isolate 38 harboring Gag-SP1 V370A, N372S/G, S373P/T/Q/K, A374A/G/T/S, T375A and I376M mutant gene infected in human MT-2 cells by XTT assay relative to wild-type; type: functional, MT2; how it was run: as §1
[9] = system: Human immunodeficiency virus 1; assay: Antiviral activity against Human immunodeficiency virus 1 isolate 6 harboring Gag-SP-1 S373 and A374 mutant infected in human MT-2 cells by XTT-assay relative to wild-type; type: functional, MT2; how it was run: as §1
[10] = system: Human immunodeficiency virus 1; assay: Antiviral activity against Human immunodeficiency virus 1 isolate 7 harboring Gap-SP-1 V362I mutant infected in human MT-2 cells by XTT-assay relative to wild-type; type: functional, MT2; how it was run: as §1
[11] = system: Human immunodeficiency virus 1; assay: Antiviral activity against Human immunodeficiency virus 1 LAI infected in human MT-2 cells by XTT-assay; type: functional, organism-based; details: MT2
How it was run: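 Recombinant virus produced by transfecting 7 μg viral plasmid (pXXLAI backbone; patient-derived SfoI-XmaI fragment for isolates) into 293T cells. Supernatant harvested 2 days later. 2.4 million MT-2 cells infected at 37°C with virus giving XTT signal-to-noise 2.5–4.0, then plated ≈17,000 cells/well with drug dilutions. After 5 days at 37°C, 5% CO2, 1.67 mg/ml XTT added for 1 h. A450–A650 read; EC50 from cell-death curves.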

[12] = system: Human immunodeficiency virus 1; assay: Antiviral activity against antiretroviral-pretreated Human immunodeficiency virus 1 isolate 22 infected in human MT-2 cells by XTT assay relative to wild-type; type: functional, MT2; how it was run: as §2
[13] = system: Human immunodeficiency virus 1; assay: Antiviral activity against Human immunodeficiency virus 1 isolate 22 harboring Gag-capsid V215L, H219Q, I223V, N252S, P255A, L268M and A340G mutant gene and Protease L19I, E35D, M36I, S37N, L63P, V77I and I93L mutant gene infected in human MT-2 cells by XTT-assay relative to wild-type; type: functional, MT2; how it was run: as §1
[14] = system: Human immunodeficiency virus 1; assay: Antiviral activity against Human immunodeficiency virus 1 isolate 32 harboring Gag-capsid, I138L, A146P, I147L, V159I, V215L, I223A, N252S/N, T280V and S310T and protease R41K/R, I62V, L63P, V77I and I93L mutant gene infected in human MT-2 cells by XTT-assay relative to wild-type; type: functional, MT2; how it was run: as §1
[15] = system: Human immunodeficiency virus 1; assay: Antiviral activity against Human immunodeficiency virus 1 isolate 28 harboring Gag-capsid I138M mutant gene and protease L10I, I13V, L23I, L33F, S37N, M46I, I54V, K55R, R57K, Q58E, D60E, I62V, L63P, A71I, I72V, L76V, V77I, V82A, I84V, I85V, L89M, L90M and I93L mutant gene infected in human MT-2 cells by XTT-assay relative to wild-type; type: functional, MT2; how it was run: as §1
[16] = system: Human immunodeficiency virus 1; assay: Antiviral activity against Human immunodeficiency virus 1 isolate 20 harboring Gag-capsid I138L, V215L, V218P, H219Q, M228I, E230D, G248T, T280A, E312D, A340G and G357S mutant gene and protease L10F, A22V, D30N, S37N, K45R, I54L, I62V, L63P, A71V, V77I, I84V, N88D and Q92K mutant gene infected in human MT-2 cells by XTT-assay relative to wild-type; type: functional, MT2; how it was run: as §1
[17] = system: Human immunodeficiency virus 1; assay: Antiviral activity against Human immunodeficiency virus 1 isolate 37 harboring Gag-capsid V135I, I138P, V143I, Q182H, V215L/V, V218P/A, H219Q, I223V, E230D, N252S, T280A, R286K, K302R and G357S mutant gene and protease S37D, R41K, L63P and I93L mutant gene infected in human MT-2 cells by XTT-assay relative to wild-type; type: functional, MT2; how it was run: as §1
[18] = system: Human immunodeficiency virus 1; assay: Antiviral activity against Human immunodeficiency virus 1 isolate 9 harboring Gag-capsid I138L, A146S, I147L, V215L, N252H, T280A, A340G and E345D mutant gene and protease L10I, I13V, K20M, L33V, M36I, S37N, I54V, R57K, I62V, L63P, I66L, A71V, G73S, P79A, I84V and L90M mutant gene infected in human MT-2 cells by XTT-assay relative to wild-type; type: functional, MT2; how it was run: as §1
[19] = system: Human immunodeficiency virus 1; assay: Antiviral activity against Human immunodeficiency virus 1 isolate 6 harboring Gag-capsid I138L and V215L mutant gene and protease L10I, S37N, M46L, G48V, R57K, L63P, I66F, A71V, V82T and I84V mutant gene infected in human MT-2 cells by XTT-assay relative to wild-type; type: functional, MT2; how it was run: as §1
[20] = system: Human immunodeficiency virus 1; assay: Antiviral activity against Human immunodeficiency virus 1 isolate 10 harboring Gag-capsid I138L, I147L, V159I, V215L, G248A, I256V, T280V, R286K and N315H mutant gene and protease L10I, K20R, E35D, M36I, S37N, R41K, K45R, F53L, I54V, L63P, I64V, A71T, V82A, L90M and I93L mutant gene infected in human MT-2 cells by XTT-assay relative to wild-type; type: functional, MT2; how it was run: as §1
[21] = system: Human immunodeficiency virus 1; assay: Antiviral activity against Human immunodeficiency virus 1 isolate 23 harboring Gag-capsid I138L, V215L, E319D, A340G, G357S and V362I mutant gene and protease L10V, V11L, V32I, L33F, E34Q, E35D, M36L, S37T, M46I, I47V, G48V, I54M, I62V, L63P, I64V, I72V, T74S, V77I, V82A, I84V and T91S mutant gene infected in human MT-2 cells by XTT-assay relative to wild-type; type: functional, MT2; how it was run: as §1
[22] = system: Human immunodeficiency virus 1; assay: Antiviral activity against Human immunodeficiency virus 1 isolate 39 harboring Gag-capsid A146P, I147L, V215L, M228I, G248A, R286K, A326S, G357S and V362I mutant gene and protease K14R, E35D, M36I, S37N, R41K, K45R, D60E, I62V and I64V mutant gene infected in human MT-2 cells by XTT-assay relative to wild-type; type: functional, MT2; how it was run: as §1

Compound	fold change (FC) [13]	fold change (FC) [14]	fold change (FC) [15]	fold change (FC) [16]	fold change (FC) [17]	fold change (FC) [18]	fold change (FC) [19]	fold change (FC) [20]	fold change (FC) [21]	fold change (FC) [22]	further results
C=C(C)[C@@H]1CC[C@]2(C(=O)O)CC[C@]3(C)[C@H](CC[C@@H]4[C@@]5(C)CC[C@H](OC(=O)CC(C)(C)C(=O)O)C(C)(C)[C@@H]5CC[C@]43C)[C@@H]12 [BEVIRIMAT]	–	–	–	–	–	–	–	–	–	–	fold change (FC) [1]: 0.9; fold change (FC) [2]: 1.2; fold change (FC) [3]: 1.3; fold change (FC) [4]: 5.2; fold change (FC) [5]: 11; fold change (FC) [6]: >100; fold change (FC) [7]: >100; fold change (FC) [8]: >100; fold change (FC) [9]: >100; fold change (FC) [10]: >100; EC50 [11]: 34 nM; fold change (FC) [12]: 0.7
COC(=O)N[C@H](C(=O)N[C@@H](Cc1ccccc1)[C@@H](O)CN(Cc1ccc(-c2ccccn2)cc1)NC(=O)[C@@H](NC(=O)OC)C(C)(C)C)C(C)(C)C [ATAZANAVIR]	1.3	1.2	14.4	51.9	0.9	44.4	29.2	8.5	521	1.4	–
Cc1cccc(C)c1OCC(=O)N[C@@H](Cc1ccccc1)[C@@H](O)C[C@H](Cc1ccccc1)NC(=O)[C@H](C(C)C)N1CCCNC1=O [LOPINAVIR]	0.9	0.5	99.3	13.3	0.8	16.5	3.4	15.3	203	0.8	–
